From ChEMBL document CHEMBL4261579, “β-amino alcohols and their respective 2-phenyl-N-alkyl aziridines as potential DNA minor groove binders” (Eur J Med Chem, 2018)

Assays:
[1] = Selectivity index, ratio of CC50 for human MCF10 cells to IC50 for human MCF7 cells; format: toxicity; conditions: MCF10 cells versus MCF7 cells, read-out: Ratio CC50/IC50
[2] = Antiproliferative activity against human MCF10 cells after 48 hrs by MTT assay; format: cell-based
Method in brief: (§1)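 MCF-10, MCF-7 or MDA-MB-231 cells, 5.0×10^5 cells seeded and grown 24 h, then exposed 48 h at 37°C to serial dilutions from 500 to 3.9 μM (DMSO 0,5%). Read-out by MTT (2.0 mg/mL in PBS), formazan dissolved in DMSO, absorbance at 570 nm. Viability is given as % of untreated cells, with IC50 from curve fitting. Mean of triplicates.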

[3] = test system: MDA-MB-231; experiment: Antiproliferative activity against human MDA-MB-231 cells after 48 hrs by MTT assay; format: functional, cell-based; conditions: MDA-MB-231, 48 h; method in brief: as §1
[4] = test system: MCF7; experiment: Antiproliferative activity against human MCF7 cells after 48 hrs by MTT assay; format: functional, cell-based; conditions: MCF7, 48 h; method in brief: as §1
[5] = Selectivity index, ratio of CC50 for human MCF10 cells to IC50 for human MDA-MB-231 cells; format: toxicity; conditions: MCF10 cells versus MDA-MB-231 cells, read-out: Ratio CC50/IC50
[6] = test system: MDA-MB-231; experiment: Induction of apoptosis in human MDA-MB-231 cells assessed as necrotic cells after 48 hrs by Annexin V/FITC-propidium iodide staining-based flow cytometric analysis (reference value: 7.2%)
[7] = test system: MDA-MB-231; experiment: Induction of apoptosis in human MDA-MB-231 cells assessed as late apoptotic cells after 48 hrs by Annexin V/FITC-propidium iodide staining-based flow cytometric analysis (reference value: 10.7%)
[8] = test system: Calf thymus DNA; experiment: Binding affinity to calf thymus DNA at 10^-6 mol/L after 5 mins by UV/Visible spectrophotometric method; format: nucleic-acid assay; conditions: Bos taurus
Method in brief: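 Calf-thymus DNA dissolved in Tris buffer (5 mM Tris-HCl, 50 mM NaCl, pH 7.4), stirred about 12 h, A260/A280 1.86, quantified at 260 nm (ε 6600 M⁻¹ cm⁻¹). Kb was taken from a Benesi-Hildebrand fit.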

[9] = test system: MDA-MB-231; experiment: Induction of apoptosis in human MDA-MB-231 cells assessed as early apoptotic cells after 48 hrs by Annexin V/FITC-propidium iodide staining-based flow cytometric analysis (reference value: 9.0%)

Row | Kb [8] [×10⁵ /M] | Compound | selectivity ratio [1] | CC50 at 48 h [2] [µM] | IC50 [3] [µM] | IC50 [4] [µM] | selectivity ratio [5] | Activity [6] [%] | Activity [7] [%] | Activity [9] [%]
1 | – | OC(CNc1ccccc1)c1ccccc1 (stereo unspecified) | 1.33 | 316 | 237 | 236 | 1.33 | – | – | –
2 | – | OC(CNCc1ccccc1)c1ccccc1 (stereo unspecified) | 0.96 | 202 | 225 | 210 | 0.89 | – | – | –
3 | – | c1ccc(CCCCN2CC2c2ccccc2)cc1 (stereo unspecified) | 1.83 | 43.3 | 11.1 | 24.7 | 4.08 | 3.3 | 40 | –
4 | – | CCCCNCC(O)c1ccccc1 (stereo unspecified) | 0.67 | 188 | 259 | 280 | 0.72 | – | – | –
5 | – | c1ccc(CN2CC2c2ccccc2)cc1 (stereo unspecified) | 1.47 | 41 | 40.4 | 27.8 | 1.01 | – | – | –
6 | – | OC(CNCCc1ccccc1)c1ccccc1 (stereo unspecified) | 0.62 | 198 | 190 | 318 | 1.04 | – | – | –
7 | 1.59 | OC(CNCCCCc1ccccc1)c1ccccc1 (stereo unspecified) | 2.88 | 107 | 50.8 | 37.2 | 2.11 | – | – | –
8 | – | c1ccc(CCN2CC2c2ccccc2)cc1 (stereo unspecified) | 0.2 | 37.6 | 19 | 170 | 1.97 | – | – | –
9 | – | OC(CNCCCc1ccccc1)c1ccccc1 (stereo unspecified) | 2.02 | 196 | 102 | 96.4 | 1.92 | – | – | –
10 | – | OC(CNCCCCc1ccccc1)c1ccc(Br)cc1 (stereo unspecified) | 4.04 | 58.5 | 22.7 | 14.5 | 2.57 | 6.7 | 56.8 | 33.6
11 | – | c1ccc(CCCN2CC2c2ccccc2)cc1 (stereo unspecified) | 1.44 | 35.4 | 19.9 | 24.5 | 1.77 | – | – | –
12 | – | OC(CNCc1ccccc1)c1ccc(Br)cc1 (stereo unspecified) | 2.18 | 116 | 73.9 | 53 | 1.56 | – | – | –
